Where only a bound is given, the exact number is not on record here.

The first test has as its target T1, fMet-Leu-Phe receptor (Homo sapiens) (UniProt P21462).
T1 sequence (whole entry): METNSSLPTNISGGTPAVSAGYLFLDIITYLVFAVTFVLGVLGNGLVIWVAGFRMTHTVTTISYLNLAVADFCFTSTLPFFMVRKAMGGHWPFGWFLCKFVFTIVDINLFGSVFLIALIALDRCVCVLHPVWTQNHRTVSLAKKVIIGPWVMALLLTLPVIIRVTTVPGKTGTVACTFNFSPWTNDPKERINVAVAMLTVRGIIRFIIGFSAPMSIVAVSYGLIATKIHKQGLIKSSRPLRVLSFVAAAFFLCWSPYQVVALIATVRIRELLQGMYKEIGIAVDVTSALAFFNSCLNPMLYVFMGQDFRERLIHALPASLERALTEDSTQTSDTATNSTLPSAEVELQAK
Put plainly: Inhibitory activity against Human formylpeptide receptor (FPR) of human leukemia HL-60 cells. It is filed as cell-based. In a few lines: (§1)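 HL-60 cells differentiated 48 h with 0.2 mM dibutyryl cAMP, washed, then treated with 5 μM cytochalasin B (5–10 min, 37 °C). Stimulated 10 min with 30 nM f-MLF. N-acetyl-β-D-glucosaminidase release read at 410 nm on p-nitrophenyl substrate after spontaneous-release subtraction. Duplicate wells; IC20/IC50 as mean ± SD of independent experiments.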
What is called IC20 is the concentration at which the effect reaches the 20% level. Turning to `CC/C=C/C[C@@H](C)[C@@H](O)[C@H]1C(=O)N[C@@H](CC)C(=O)N(C)CC(=O)N(C)[C@@H](C(C)C)C(=O)N[C@H](C(C)C)C(=O)N(C)[C@H](CC(C)C)C(=O)N[C@@H](C)C(=O)N[C@H](C)C(=O)N(C)[C@@H](CC(C)C)C(=O)N(C)[C@@H](CC(C)C)C(=O)N(C)[C@@H](C(C)C)C(=O)N1C`, the IC20 turned out to be 1.44 µM.
Still for that read-out and setting: to `C/C=C/C[C@@H](C)[C@@H](O)[C@H]1C(=O)N[C@@H]([C@@H](C)O)C(=O)N(C)CC(=O)N(C)[C@H](CC(C)C)C(=O)N[C@@H](C(C)C)C(=O)N(C)[C@H](CC(C)C)C(=O)N[C@@H](C)C(=O)N[C@](O)(C(C)C)C(=O)N(C)[C@@H](CC(C)C)C(=O)N[C@@H](CC(C)C)C(=O)N(C)[C@@H](C(C)C)C(=O)N1C` belongs 0.93 µM; to `C/C=C/C[C@@H](C)[C@@H](O)[C@H]1C(=O)N[C@@H](C)C(=O)N(C)CC(=O)N(C)[C@H](CC(C)C)C(=O)N[C@H](C(C)C)C(=O)N(C)[C@H](CC(C)C)C(=O)N[C@@H](C)C(=O)N[C@H](C)C(=O)N(C)[C@@H](CC(C)C)C(=O)N[C@@H](CC(C)C)C(=O)N(C)[C@@H](C(C)C)C(=O)N1C`, 0.2 µM.
Still for that read-out and setting: to `CC[C@@H]1NC(=O)[C@H]([C@H](O)[C@H](C)C/C=C/CO)N(C)C(=O)[C@H](C(C)C)N(C)C(=O)[C@H](CC(C)C)N(C)C(=O)[C@H](CC(C)C)N(C)C(=O)[C@@H](C)NC(=O)[C@H](C)NC(=O)[C@@H](CC(C)C)N(C)C(=O)[C@@H](C(C)C)NC(=O)[C@@H](CC(C)C)N(C)C(=O)CN(C)C1=O` belongs more than 10 µM; to `C/C=C/C[C@@H](C)[C@@H](O)[C@H]1C(=O)N[C@@H]([C@@H](C)O)C(=O)N(C)CC(=O)N[C@@H](C(C)C)C(=O)N[C@H](C(C)C)C(=O)N(C)[C@H](CC(C)C)C(=O)N[C@@H](C)C(=O)N[C@H](C)C(=O)N(C)[C@@H](CC(C)C)C(=O)N(C)[C@@H](CC(C)C)C(=O)N(C)[C@@H](C(C)C)C(=O)N1C`, more than 10 µM; to `C/C=C/C[C@@H](C)[C@@H](O)[C@H]1C(=O)N[C@@H]([C@@H](C)O)C(=O)N(C)CC(=O)N(C)[C@H](CC(C)C)C(=O)N[C@@H](CC(C)C)C(=O)N(C)[C@H](CC(C)C)C(=O)N[C@@H](C)C(=O)N[C@H](C)C(=O)N(C)[C@@H](CC(C)C)C(=O)N[C@@H](C)C(=O)N(C)[C@@H](C(C)C)C(=O)N1C`, 0.8 µM.
On the same count and under the same terms, to `C/C=C/C[C@@H](C)[C@@H](O)[C@H]1C(=O)N[C@@H](CC)C(=O)N(C)CC(=O)N(C)[C@H](CC(C)C)C(=O)N[C@H](C(C)C)C(=O)N(C)[C@H](CC(C)C)C(=O)N[C@@H](C)C(=O)N[C@H](C)C(=O)N(C)[C@@H](CC(C)C)C(=O)N[C@@H](CC(C)C)C(=O)N(C)[C@@H](C(C)C)C(=O)N1C` belongs 0.65 µM; to `C/C=C/C[C@@H](C)[C@@H](O)[C@H]1C(=O)N[C@@H]([C@@H](C)O)C(=O)N(C)CC(=O)N(C)[C@H](CC(C)C)C(=O)N[C@@H]([C@@H](C)CC)C(=O)N(C)[C@H](CC(C)C)C(=O)N[C@@H](C)C(=O)N[C@H](C)C(=O)N(C)[C@@H](CC(C)C)C(=O)N(C)[C@@H](CC(C)C)C(=O)N(C)[C@@H](C(C)C)C(=O)N1C`, 0.09 µM.
`C/C=C/C[C@@H](C)[C@@H](O)[C@H]1C(=O)N[C@@H](CC)C(=O)N(C)CC(=O)N[C@@H]([C@@H](C)CC)C(=O)N[C@H](C(C)C)C(=O)N(C)[C@H](CC(C)C)C(=O)N[C@@H](C)C(=O)N[C@H](C)C(=O)N(C)[C@@H](CC(C)C)C(=O)N(C)[C@@H](CC(C)C)C(=O)N(C)[C@@H](C(C)C)C(=O)N1C` yielded an IC20 of 2.8 µM. This IC20 lies about 31-fold higher than the previous one.
Still for that read-out and setting: to `C/C=C/C[C@@H](C)[C@@H](O)[C@H]1C(=O)N[C@@H](CC)C(=O)N(C)CC(=O)N(C)[C@H](CC(C)C)C(=O)N[C@H](C(C)C)C(=O)N(C)[C@H](CC(C)C)C(=O)N[C@@H](C)C(=O)N[C@H](C)C(=O)N[C@@H](CC(C)C)C(=O)N(C)[C@@H](CC(C)C)C(=O)N(C)[C@@H](C(C)C)C(=O)N1C` belongs 0.53 µM.
On the same count and under the same terms, with `C/C=C/C[C@@H](C)[C@@H](O)[C@H]1C(=O)N[C@@H](CC)C(=O)N(C)CC(=O)N[C@@H](CC(C)C)C(=O)N[C@H](C(C)C)C(=O)N(C)[C@H](CC(C)C)C(=O)N[C@@H](C)C(=O)N[C@H](C)C(=O)N(C)[C@@H](CC(C)C)C(=O)N(C)[C@@H](CC(C)C)C(=O)N(C)[C@@H](C(C)C)C(=O)N1C` the figure was more than 10 µM; with `CC/C=C/C[C@@H](C)[C@@H](O)[C@H]1C(=O)N[C@@H](CCC)C(=O)N(C)CC(=O)N(C)[C@H](CC(C)C)C(=O)N[C@H](C(C)C)C(=O)N(C)[C@H](CC(C)C)C(=O)N[C@@H](C)C(=O)N[C@H](C)C(=O)N(C)[C@@H](CC(C)C)C(=O)N(C)[C@@H](CC(C)C)C(=O)N(C)[C@@H](C(C)C)C(=O)N1C`, 2.6 µM; with `C/C=C/C[C@@H](C)[C@@H](O)[C@H]1C(=O)N[C@@H](CC)C(=O)N(C)CC(=O)N(C)[C@H](CC(C)C)C(=O)N[C@H](C(C)C)C(=O)N(C)[C@H](CC(C)C)C(=O)N[C@@H](C)C(=O)N[C@H](C)C(=O)N(C)[C@@H](CC(C)C)C(=O)N(C)[C@@H](CC(C)C)C(=O)N(C)[C@@H](C)C(=O)N1C`, 0.31 µM.
The same measure, in the same setting: with `C/C=C/C[C@@H](C)[C@@H](O)[C@H]1C(=O)N[C@@H]([C@@H](C)O)C(=O)N(C)CC(=O)N[C@@H](CC(C)C)C(=O)N[C@@H](CC(C)C)C(=O)N(C)[C@H](CC(C)C)C(=O)N[C@@H](C)C(=O)N[C@](O)(C(C)C)C(=O)N(C)[C@@H](CC(C)C)C(=O)N[C@@H](CC(C)C)C(=O)N(C)[C@@H](C(C)C)C(=O)N1C` the figure was 0.14 µM; with `C/C=C/C[C@@H](C)[C@@H](O)[C@H]1C(=O)N[C@@H](CCC)C(=O)N(C)CC(=O)N(C)[C@H](CC(C)C)C(=O)N[C@@H](CC(C)C)C(=O)N(C)[C@H](CC(C)C)C(=O)N[C@@H](C)C(=O)N[C@H](C)C(=O)N(C)[C@@H](CC(C)C)C(=O)N(C)[C@@H](CC(C)C)C(=O)N(C)[C@@H](C(C)C)C(=O)N1C`, 8.9 µM; with `CC(C)C[C@@H]1C(=O)N[C@@H](C(C)C)C(=O)N(C)[C@H](CC(C)C)C(=O)N[C@@H](C)C(=O)N[C@H](C)C(=O)N(C)[C@@H](CC(C)C)C(=O)N(C)[C@@H](CC(C)C)C(=O)N(C)[C@@H](C(C)C)C(=O)N(C)[C@@H](CC(C)C)C(=O)N[C@@H](C(C)C)C(=O)N(C)CC(=O)N1C`, 4.2 µM.
`CC/C=C/C[C@@H](C)[C@@H](O)[C@H]1C(=O)N[C@@H](CC)C(=O)N(C)[C@@H](Cc2ccccc2)C(=O)N(C)[C@H](CC(C)C)C(=O)N[C@H](C(C)C)C(=O)N(C)[C@H](CC(C)C)C(=O)N[C@@H](C)C(=O)N[C@H](C)C(=O)N(C)[C@@H](CC(C)C)C(=O)N(C)[C@@H](CC(C)C)C(=O)N(C)[C@@H](C(C)C)C(=O)N1C` registered a 20% effect concentration (IC20) of more than 10 µM.
On the same count and under the same terms, to `C/C=C/C[C@@H](C)[C@@H](O)[C@H]1C(=O)N[C@@H](CC)C(=O)N(C)CC(=O)N(C)[C@H](CC(C)C)C(=O)N[C@H](C(C)C)C(=O)N[C@@H](CC(C)C)C(=O)N[C@@H](C)C(=O)N[C@H](C)C(=O)N(C)[C@@H](CC(C)C)C(=O)N(C)[C@@H](CC(C)C)C(=O)N(C)[C@@H](C(C)C)C(=O)N1C` belongs more than 10 µM; to `C/C=C/C[C@@H](C)[C@@H](O)[C@H]1C(=O)N[C@@H](CCC)C(=O)N(C)CC(=O)N(C)[C@H](CC(C)C)C(=O)N[C@H](C(C)C)C(=O)N[C@@H](CC(C)C)C(=O)N[C@@H](C)C(=O)N[C@H](C)C(=O)N(C)[C@@H](CC(C)C)C(=O)N(C)[C@@H](CC(C)C)C(=O)N(C)[C@@H](C(C)C)C(=O)N1C`, 8.1 µM.
In the case of `CC[C@@H]1NC(=O)[C@H](C2CCCCC2C)N(C)C(=O)[C@H](C(C)C)N(C)C(=O)[C@H](CC(C)C)N(C)C(=O)[C@H](CC(C)C)N(C)C(=O)[C@@H](C)NC(=O)[C@@H](C)NC(=O)[C@@H](CC(C)C)N(C)C(=O)[C@@H](C(C)C)NC(=O)[C@@H](CC(C)C)N(C)C(=O)CN(C)C1=O` (stereo not given in full), the IC20 is more than 10 µM.
The same measure, in the same setting: to `C/C=C/C[C@@H](C)[C@@H](O)[C@H]1C(=O)N[C@@H](CCC)C(=O)N(C)CC(=O)N(C)[C@H](CC(C)C)C(=O)N[C@@H](CCC)C(=O)N(C)[C@H](CC(C)C)C(=O)NC(C)C(=O)N[C@H](C)C(=O)N(C)[C@@H](CC(C)C)C(=O)N(C)[C@@H](CC(C)C)C(=O)N(C)[C@@H](C(C)C)C(=O)N1C` (stereo not given in full) belongs 0.2 µM; to `CC/C=C/C[C@@H](C)[C@@H](O)[C@H]1C(=O)N[C@@H](CC)C(=O)N(C)CC(=O)N(C)[C@@H](CC(C)(C)O)C(=O)N[C@H](C(C)C)C(=O)N(C)[C@H](CC(C)C)C(=O)N[C@@H](C)C(=O)N[C@H](C)C(=O)N(C)[C@@H](CC(C)C)C(=O)N(C)[C@@H](CC(C)C)C(=O)N(C)[C@@H](C(C)C)C(=O)N1C`, 1.7 µM.
With `C/C=C/C[C@@H](C)[C@@H](O)[C@H]1C(=O)N[C@@H](CC)C(=O)N(C)CC(=O)N[C@@H](C(C)C)C(=O)N[C@H](C(C)C)C(=O)N(C)[C@H](CC(C)C)C(=O)N[C@@H](C)C(=O)N[C@H](C)C(=O)N(C)[C@@H](CC(C)C)C(=O)N(C)[C@@H](CC(C)C)C(=O)N(C)[C@@H](C(C)C)C(=O)N1C`, the IC20 was more than 10 µM.
Still for that read-out and setting: to `C/C=C/C[C@@H](C)[C@@H](O)[C@H]1C(=O)N[C@@H](CCC)C(=O)N(C)CC(=O)N(C)[C@H](CC(C)C)C(=O)N[C@H](C(C)C)C(=O)N(C)[C@H](CC(C)C)C(=O)N[C@@H](C)C(=O)N[C@H](C)C(=O)N(C)[C@@H](CC(C)C)C(=O)N[C@@H](CC(C)C)C(=O)N(C)[C@@H](C(C)C)C(=O)N1C` belongs 0.66 µM.

The target of the next test is T2, fMet-Leu-Phe receptor (Homo sapiens, UniProt P21462).
T2 sequence (P21462 whole entry): T1 sequence (whole entry)
Put plainly: Inhibitory activity against human formylpeptide receptor (FPR) of human leukemia HL-60 cells. The format is cell-based. In a few lines: as §1
Usually IC50 stands for the point on the concentration scale where inhibition reaches its midpoint. A lower IC50 goes with higher potency. For the compound `C/C=C/C[C@@H](C)[C@@H](O)[C@H]1C(=O)N[C@@H](CCC)C(=O)N(C)CC(=O)N(C)[C@@H](CC(C)C)C(=O)N[C@@H](C(C)C)C(=O)N(C)[C@@H](CC(C)C)C(=O)N[C@@H](C)C(=O)N[C@H](C)C(=O)N(C)[C@@H](CC(C)C)C(=O)N[C@@H](CC(C)C)C(=O)N(C)[C@@H](C(C)C)C(=O)N1C`, the IC50 was more than 3 µM.
